# Only some compounds are listed: those with a hit (about 4.7% of all), similar ones and a draw of the others.
# ADAM17 inh: inhibitors of human ADAM17 | recombinant ADAM17, EDANS/DABCYL FRET peptide cleavage | inhibition, % at 6.95 µM | 370,000 tested, 0.83% active;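 active means inhibition above the mean of compounds lying between control limits plus 3 SD, set per campaign, cut at about 8.5% in these data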
# MPTP block: permeability transition pore inhibition; isolated mouse mitochondria, Ca2+ swelling absorbance, 30 min; inhibition, % at 10 µM; 360,000 tested, 1.4% active;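 active means inhibition of 50% or more, scaled per plate between neutral and stimulator controls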
# GRIN3A LBD mod: NR3A (human) ligand-binding domain modulation | AID 1259313 | 340,000 tested, 2.5% active | Tm shift relative to glycine control, % at 25 µM | NR3A LBD differential scanning fluorimetry, Tm shift; 0% = protein alone, 100% = glycine-bound protein;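 active means melting temperature shift of at least 10% of the positive control shift, at one fixed dose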
# ADAM10 inh: inhibitors of human ADAM10; O14672; recombinant ADAM10, EDANS/DABCYL FRET peptide cleavage, 3 h; inhibition, % at 7 µM; 370,000 tested, 0.62% active; AID 720582;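 active means inhibition above a per-campaign cutoff equal to the mean of compounds falling between control-based bounds plus 3 SD, cut at about 20% in these data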
# Target sequence (O14672 214-748 limits assumed): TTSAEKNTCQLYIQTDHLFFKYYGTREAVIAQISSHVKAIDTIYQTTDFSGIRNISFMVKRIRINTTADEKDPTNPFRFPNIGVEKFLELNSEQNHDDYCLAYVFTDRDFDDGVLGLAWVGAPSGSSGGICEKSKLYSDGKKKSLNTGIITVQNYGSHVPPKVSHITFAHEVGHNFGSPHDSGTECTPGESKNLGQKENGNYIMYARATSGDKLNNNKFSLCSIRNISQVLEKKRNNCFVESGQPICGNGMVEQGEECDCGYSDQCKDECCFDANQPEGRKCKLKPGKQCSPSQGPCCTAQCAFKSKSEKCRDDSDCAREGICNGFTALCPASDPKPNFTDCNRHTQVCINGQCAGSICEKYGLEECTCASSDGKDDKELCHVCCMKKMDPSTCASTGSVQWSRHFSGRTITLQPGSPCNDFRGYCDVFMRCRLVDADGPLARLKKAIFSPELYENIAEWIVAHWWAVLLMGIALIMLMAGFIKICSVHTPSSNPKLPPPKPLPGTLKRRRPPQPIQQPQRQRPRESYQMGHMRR
# SKN-1 block: C. elegans SKN-1 inhibition. inhibition, % at 21.8 µM. C. elegans VP596 Pgst-4::GFP/RFP ratio, acrylamide-induced, 24 h. 360,000 tested, 0.49% active;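 active means interference check ratio from 0.5 to 1.5 plus GFP to RFP signal ratio inhibition reaching or exceeding a fixed threshold, cut at about 30% in these data, passing the limit was not always enough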
# MT1-MMP act inh: inhibitors of human MT1-MMP activation; HT1080 RFP-PRO-GFP cells, GFP/RFP ratio fluorescence, overnight; percent of plate control window, DMSO zero; GFP/RFP ratio change, % at 20 µM; 360,000 tested, 0.061% active; AID 651647;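 active means GFP/RFP ratio change of at least 30% with cell ATP level not reduced by more than half and red fluorescence within 50% of control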
#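 Assay system – RFP-PRO-GFP reporter HT1080 cells · Compound dosing – single dose of 20 µM compound, 1% DMSO final · Incubation – overnight compound exposure at 37 °C · Measure – GFP/RFP fluorescence ratio · Benchmarks – DMSO wells and RFP-L50D-GFP cells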
# MPTP counter: mitochondrial membrane potential, counter-screen; shares compounds with MPTP block; isolated mitochondria, Rhodamine 123 fluorescence; inhibition, % at 10 µM; 5,000 tested, 78% active; in the data active means inhibition above about 22%
# MPTP abs DR: MPTP inhibition, dose response swelling confirmation; shares compounds with MPTP block; isolated mitochondria swelling, absorbance; IC50, µM; 780 tested, 58% active; in the data active means IC50 below about 20 µM
# MPTP counter DR: counter-screen for mitochondrial permeability transition pore inhibitors, dose response. isolated mitochondria counterscreen, fluorescence read-out. shares compounds with MPTP block. IC50, µM. 780 tested, 49% active; in the data active means IC50 below about 80 µM
# Hits are given with their value; . = inactive; / = no result shown.
SMILES,ADAM17 inh,MPTP block,GRIN3A LBD mod,ADAM10 inh,SKN-1 block,MT1-MMP act inh,MPTP counter,others
Cc1cc([N+](=O)[O-])ccc1NC(=S)NC1CCCC1,.,67,.,.,.,.,97,
N#Cc1ccc(OCC(=O)Nc2ccncc2)cc1,.,.,.,.,.,.,/,
COc1ccc(CNCCc2ccc(Cl)cc2)cc1OCc1ccccc1,/,86,.,/,.,.,84,
Cc1ccc(F)cc1NCC(=O)Nc1ccc(Br)cc1,.,71,.,.,.,.,72,
CC(C)C1Cc2c(sc3[nH]c(=S)n(Cc4ccccc4)c(=O)c23)CO1 (configuration not stated),.,81,.,.,.,.,26,
CCOc1ccc(C2CC(c3ccc(CC)cc3)Nc3nc(N)nn32)cc1 (configuration not stated),.,.,.,.,.,.,/,
CC1CCCN(C(=O)Nc2ccc([N+](=O)[O-])cc2)C1 (configuration not stated),.,/,/,.,/,/,/,
CCc1ccccc1NC(=O)c1cccc(NC(=O)/C=C/c2ccco2)c1,.,.,.,.,.,.,/,
Cc1ccc(OCc2nc3c4c(ncn3n2)-c2ccccc2CC42CCCC2)cc1,.,57,.,.,.,.,.,MPTP abs DR=8.4;MPTP counter DR=.
COc1cccc(-c2csc(N3CCN(CC(=O)Nc4ccc5c(c4)OCO5)CC3)n2)c1,.,.,.,.,.,.,/,
CCC1COCCS(=O)(=O)N1Cc1ccc(F)cc1 (configuration not stated),.,.,.,.,.,.,/,
COc1ccc(CCNC(=O)Cc2ccc(OCc3ccccc3)c(OC)c2[N+](=O)[O-])cc1OCc1ccccc1,.,76,.,.,.,.,55,
O=S(=O)(c1ccccc1)N1CCN=C1SCc1ccccc1Cl,.,.,.,.,.,.,/,
COc1ccc(CC(=O)Nc2cccc(Cl)c2C)cc1S(=O)(=O)N1CCOCC1,.,.,.,.,.,.,/,
COc1cccc(N2CC(C(=O)Nc3ccc(F)cc3)CC2=O)c1 (configuration not stated),.,.,.,.,.,.,/,
CCOC(=O)C1CCN(C(=O)CN2C(=O)C(C(C)C)Oc3ccccc32)CC1 (configuration not stated),.,.,.,.,.,.,/,
CCn1ccnc1CN(C)Cc1cn(-c2ccc(C)cc2)nc1-c1cccc(C)c1,.,50.9,23.7,.,.,.,.,MPTP abs DR=.;MPTP counter DR=45.8
O=C(NC1CC2CCC(C1)N2C(=O)NCc1ccccc1)NC12CC3CC(CC(C3)C1)C2 (configuration not stated),.,.,.,.,.,.,/,
COc1ccc(Br)cc1/C(C)=N/NC1=NCCN1,.,105,.,.,.,.,31,
O=C(Nc1nncs1)c1cccc(S(=O)(=O)N2CCCC2)c1,.,.,.,.,.,.,/,
Cn1c(=O)n(C)c2cc([N+](=O)[O-])c(N3CCN(S(=O)(=O)c4ccc(C(C)(C)C)cc4)CC3)cc21,.,54,.,.,.,.,71,
O=C(Nc1ccc([N+](=O)[O-])cc1)Nc1ccc(Cl)cc1F,.,100,22,.,.,.,101,
COc1ccc(C(=O)NNC(=O)C(=O)Nc2ccc(C)cc2)cc1,.,.,.,.,.,.,/,
O=C(Nc1cccc([N+](=O)[O-])c1)C(=O)N1CCCCC1,.,.,.,.,.,.,/,
CCc1cccc(CC)c1NC(=O)c1ccc(-c2cc(Cl)ccc2Cl)o1,.,.,/,.,.,.,/,
SMILES,ADAM17 inh,MPTP block,GRIN3A LBD mod,ADAM10 inh,SKN-1 block,MT1-MMP act inh,MPTP counter,others
CC(=O)c1ccc(NC(=O)Nc2ccc(S(=O)(=O)N3CCCC3)cc2)cc1,.,80,30,.,.,.,93,
COc1ccc(C(=O)C[n+]2ccc(-c3nnc4n3CCC4)cc2)cc1,.,.,.,.,.,.,/,
CCOC(=O)c1cnc(SCC(=O)Nc2cc(OC)cc(OC)c2)nc1N,.,87,.,.,.,.,49,
CCN(CC)CC1C(=O)N(c2ccc(OC)cc2)C1c1ccccc1 (configuration not stated),.,.,.,.,.,.,/,
COc1ccc(-c2nc3c4c(ncn3n2)-c2ccccc2CC42CCCC2)cc1,.,78,.,.,.,.,.,MPTP abs DR=.;MPTP counter DR=.
CCn1c(SCC(=O)c2ccccc2)nc2ccccc2c1=O,.,.,.,.,.,.,/,
O=C(Nc1ccc(Cl)cc1)Nc1cc(S(=O)(=O)N2CCOCC2)ccc1N1CCCC1,.,70.9,.,.,.,.,73.0,
COc1ccc(NC(=O)Nc2nc(C(N)CC(C)C)cs2)cc1 (configuration not stated),.,.,/,.,.,.,/,
CCC(C)(C)c1ccc(OCC(=O)Nc2ccncc2)cc1,.,105,.,.,.,.,81,
CSc1cccc(CN2CCC(Oc3ccc(C(=O)N4CCCCC4)cc3)CC2)c1,.,.,.,.,.,.,/,
Cc1ccc2nc(-c3cccc(Cl)c3)c(Cc3ccsc3)n2c1,.,/,/,.,/,/,/,
Cc1ccc(NC(=O)COC(=O)CC2CCCC2)cc1F,.,.,.,.,.,.,/,
CCOC(=O)CCCCCC(=O)Nc1ccc2c(c1)CC(=O)N([C@@H](C)CO)C[C@@H](C)[C@@H](CN(C)C(=O)Nc1ccc(C(F)(F)F)cc1)O2,.,.,.,.,.,.,/,
COc1cc(C2CC(=O)Oc3c2c(=O)n(C)c2ccccc32)ccc1O (configuration not stated),.,.,.,.,.,.,/,
Cc1c(CC(=O)Nc2ccc(Cl)cc2)sc2ccc(Cl)cc12,.,88,28,.,.,.,91,
O=C1CC[C@H](O)CCN1[C@H](CSc1ccccc1)Cc1ccccc1,.,.,.,.,.,.,/,
CCC(=O)Nc1nnc(SCC(=O)N2c3ccccc3CC2C)s1 (configuration not stated),.,.,.,.,.,.,/,
CCC(CC)C(=O)Nc1cccc(S(=O)(=O)c2cccc(NC(=O)C(CC)CC)c2)c1,.,58,.,.,.,.,36,
O=C(CCc1nc(-c2ccccc2F)no1)Nc1ccc(Oc2ccccc2)cc1,.,107,.,.,.,.,94,
C=CCNS(=O)(=O)c1ccc(OCC(=O)OCC)cc1,.,.,.,.,.,.,/,
O=S(=O)(c1ccc(-c2csc(Nc3ccc(Br)cc3)n2)cc1)N1CCCC1,.,60,25,.,.,.,56,
CCCCn1c(NC(=O)c2ccc(Br)o2)c(S(=O)(=O)c2ccccc2)c2nc3ccccc3nc21,.,78,.,.,.,.,78,
Cc1cc(Br)ccc1NC(=S)Nc1cccc([N+](=O)[O-])c1,.,97,.,.,.,.,91,
Cn1nnnc1SCCNCc1cc(Cl)ccc1OCc1ccccc1,.,83,.,.,.,.,31,
CCCOc1ccc(/C=C/C(=O)Nc2ccc([N+](=O)[O-])cc2)cc1,.,82,27,.,.,.,86,
COc1cc(C(=O)NCc2ccccc2)ccc1OC(F)F,.,.,.,.,.,.,/,

# High-throughput results from PubChem BioAssay.
